Results taken from publication PMC3529916 (Bioorganic & medicinal chemistry, 2012).
Entries after “also recorded” stand apart in the source; their conditions may differ.

How the values were obtained:
[1] = test system: anxiety; experiment: Light/dark cycle test; format: in vivo, mouse
[2] = test system: locomotor activity; experiment: Locomotor activity test; format: in vivo, mouse
[3] = test system: anxiety; conditions: cited from earlier work; for Anti-conflict effect / Effect on non-suppressed responding / response rates: dose range 0.1 to 10 mg/kg
[4] = ref Mithridion, unpublished results; cited from earlier work
[5] = ref Bristol-Myers Squibb, unpublished results of Phase I trials; cited from earlier work
[6] = via hepatic enzymes; ref unpublished results; cited from earlier work
[7] = cited from earlier work
[8] = test system: neuropathic and inflammatory pain; conditions: cited from earlier work
[9] = Metabolic stability using pooled human liver microsomes; format: in vitro ADME; conditions: 1 and 10 μM, up to 60 min
[10] = molecular target: α2β3γ2 GABAA receptors (Rattus norvegicus, UniProt P18508+P23576); experiment: Two-electrode voltage clamp, stimulation of GABA EC3 currents in Xenopus oocytes; format: cell-based; conditions: 100 nM
Chain of α2β3γ2 GABAA receptors (P23576 29-451): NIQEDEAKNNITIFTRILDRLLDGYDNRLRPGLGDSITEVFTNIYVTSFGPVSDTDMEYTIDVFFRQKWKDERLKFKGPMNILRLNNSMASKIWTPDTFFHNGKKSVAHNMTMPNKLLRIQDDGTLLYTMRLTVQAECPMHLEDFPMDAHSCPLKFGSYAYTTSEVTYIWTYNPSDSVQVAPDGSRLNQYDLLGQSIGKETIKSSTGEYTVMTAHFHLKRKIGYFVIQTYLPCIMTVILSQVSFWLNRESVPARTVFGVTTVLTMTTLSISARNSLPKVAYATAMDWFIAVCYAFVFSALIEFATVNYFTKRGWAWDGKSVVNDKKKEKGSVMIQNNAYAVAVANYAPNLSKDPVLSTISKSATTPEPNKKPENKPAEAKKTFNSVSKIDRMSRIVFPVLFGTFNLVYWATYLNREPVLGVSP
Chain of α2β3γ2 GABAA receptors (P63079 26-473 partner): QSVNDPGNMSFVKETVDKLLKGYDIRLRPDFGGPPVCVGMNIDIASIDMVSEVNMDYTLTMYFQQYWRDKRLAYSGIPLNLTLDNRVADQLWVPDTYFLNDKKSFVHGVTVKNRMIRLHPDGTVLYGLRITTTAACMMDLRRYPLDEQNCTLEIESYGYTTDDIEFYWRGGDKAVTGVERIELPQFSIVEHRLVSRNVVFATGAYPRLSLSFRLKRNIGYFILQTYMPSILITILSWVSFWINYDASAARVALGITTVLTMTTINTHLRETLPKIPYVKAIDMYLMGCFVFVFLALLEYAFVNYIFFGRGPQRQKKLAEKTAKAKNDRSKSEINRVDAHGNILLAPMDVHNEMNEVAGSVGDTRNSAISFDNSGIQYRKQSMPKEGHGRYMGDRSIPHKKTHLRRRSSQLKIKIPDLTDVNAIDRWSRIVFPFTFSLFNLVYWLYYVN
Chain of α2β3γ2 GABAA receptors (P18508 39-466): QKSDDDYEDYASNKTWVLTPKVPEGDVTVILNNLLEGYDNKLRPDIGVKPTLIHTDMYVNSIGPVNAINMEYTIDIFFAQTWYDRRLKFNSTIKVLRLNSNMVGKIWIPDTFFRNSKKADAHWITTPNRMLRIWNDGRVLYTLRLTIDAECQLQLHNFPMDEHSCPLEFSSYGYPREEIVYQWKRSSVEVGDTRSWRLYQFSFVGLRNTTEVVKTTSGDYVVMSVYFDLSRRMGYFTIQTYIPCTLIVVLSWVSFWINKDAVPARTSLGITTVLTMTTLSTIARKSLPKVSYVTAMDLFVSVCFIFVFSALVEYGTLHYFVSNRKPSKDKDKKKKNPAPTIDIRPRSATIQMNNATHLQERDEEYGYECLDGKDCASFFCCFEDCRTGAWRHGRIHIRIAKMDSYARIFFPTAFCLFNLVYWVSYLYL
Method in brief: (§1)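 Xenopus oocytes were injected with rat β3 and γ2 cDNAs plus α1, α2, α3 or α5. Follicle layers were removed 36 h later. Two-electrode voltage clamp was done at −60 mV and room temperature in XR buffer (pH 7.4, 5 mM HEPES). Test compound (0.1% DMSO final) was preapplied for 30 s, then coapplied with EC3 GABA until peak, with washes of up to 15 min. Curves were fitted to a four-parameter logistic.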

[11] = molecular target: α5β3γ2 GABAA receptors (Rattus norvegicus, UniProt P18508+P19969); experiment: as above; format: cell-based
Chain of α5β3γ2 GABAA receptors (P19969 32-464 limits assumed): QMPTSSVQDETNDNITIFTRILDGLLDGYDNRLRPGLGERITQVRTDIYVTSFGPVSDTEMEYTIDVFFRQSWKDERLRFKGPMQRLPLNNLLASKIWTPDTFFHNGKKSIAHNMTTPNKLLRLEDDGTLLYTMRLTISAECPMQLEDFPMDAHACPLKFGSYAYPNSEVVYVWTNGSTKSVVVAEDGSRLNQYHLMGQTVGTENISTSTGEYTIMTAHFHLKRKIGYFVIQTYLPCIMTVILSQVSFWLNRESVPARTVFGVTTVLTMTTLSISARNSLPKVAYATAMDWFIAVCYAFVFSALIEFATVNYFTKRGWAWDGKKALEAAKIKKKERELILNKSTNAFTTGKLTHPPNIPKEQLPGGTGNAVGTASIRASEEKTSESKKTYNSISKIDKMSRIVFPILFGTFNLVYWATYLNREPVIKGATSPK
Chain of α5β3γ2 GABAA receptors (P63079 26-473 partner): as the sequence (P63079 26-473 partner) above
Chain of α5β3γ2 GABAA receptors (P18508 39-466): as the sequence (P18508 39-466) above
Method in brief: as §1

[12] = molecular target: α1β3γ2 GABAA receptors (Rattus norvegicus, UniProt P18508+P62813); experiment: as above; format: cell-based
Chain of α1β3γ2 GABAA receptors (P62813 28-455): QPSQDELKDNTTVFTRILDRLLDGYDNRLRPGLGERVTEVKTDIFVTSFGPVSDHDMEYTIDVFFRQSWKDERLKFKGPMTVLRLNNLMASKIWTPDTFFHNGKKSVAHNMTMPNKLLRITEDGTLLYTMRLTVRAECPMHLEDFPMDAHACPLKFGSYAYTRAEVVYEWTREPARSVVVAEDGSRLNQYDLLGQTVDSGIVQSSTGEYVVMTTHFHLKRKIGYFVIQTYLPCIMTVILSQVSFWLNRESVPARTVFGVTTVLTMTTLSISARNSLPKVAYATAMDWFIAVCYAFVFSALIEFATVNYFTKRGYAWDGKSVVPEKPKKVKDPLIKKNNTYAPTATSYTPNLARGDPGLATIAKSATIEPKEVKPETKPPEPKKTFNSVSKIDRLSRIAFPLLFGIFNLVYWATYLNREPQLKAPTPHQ
Chain of α1β3γ2 GABAA receptors (P63079 26-473 partner): as the sequence (P63079 26-473 partner) above
Chain of α1β3γ2 GABAA receptors (P18508 39-466): as the sequence (P18508 39-466) above
Method in brief: as §1

[13] = molecular target: α3β3γ2 GABAA receptors (Rattus norvegicus, UniProt P18508+P20236); experiment: as above; format: cell-based; conditions: dose-response curves
Chain of α3β3γ2 GABAA receptors (P20236 29-493): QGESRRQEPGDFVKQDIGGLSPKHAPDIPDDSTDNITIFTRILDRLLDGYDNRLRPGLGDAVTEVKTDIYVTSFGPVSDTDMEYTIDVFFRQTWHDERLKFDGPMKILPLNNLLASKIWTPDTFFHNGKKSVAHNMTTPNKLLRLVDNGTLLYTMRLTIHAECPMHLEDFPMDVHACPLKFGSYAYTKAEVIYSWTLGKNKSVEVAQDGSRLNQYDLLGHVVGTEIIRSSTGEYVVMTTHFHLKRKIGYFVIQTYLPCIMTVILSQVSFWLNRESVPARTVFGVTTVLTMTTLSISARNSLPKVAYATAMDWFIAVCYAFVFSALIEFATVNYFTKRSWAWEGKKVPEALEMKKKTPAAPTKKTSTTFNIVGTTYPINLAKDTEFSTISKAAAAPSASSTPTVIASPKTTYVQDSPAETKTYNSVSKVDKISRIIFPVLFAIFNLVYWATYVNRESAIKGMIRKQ
Chain of α3β3γ2 GABAA receptors (P63079 26-473 partner): as the sequence (P63079 26-473 partner) above
Chain of α3β3γ2 GABAA receptors (P18508 39-466): as the sequence (P18508 39-466) above
Method in brief: as §1

[14] = positive control, 3 mg/kg, i.p.

CN1C(=O)CN=C(c2ccccc2)c2cc(Cl)ccc21 [Diazepam, reference compound]
Anxiolytic activity (time spent in the lighted area vs vehicle) [1, 14]: significantly anxiolytic
Locomotor activity vs vehicle [2, 14]: significantly reduced locomotor activity

C#Cc1ccc2c(c1)C(c1ccccc1)=NCc1c(C(=O)OCC)ncn1-2 [compound 1]
Side effects, in words [3]: lacked sedative, ataxic, muscle relaxant and amnestic side effects
Anti-conflict effect [3]: anti-conflict effect
Effect on non-suppressed responding / response rates [3]: without producing diazepam-like alterations
Stability in human tissues, in words [4]: stable in human blood, plasma, brain and kidney
Safety in humans [5]: safe in humans
Metabolic transformation in human liver, in words [6]: largely transformed into the inactive metabolite XHe-II-053-acid (4)
Preclinical safety and efficacy, in words [7]: safe and effective

C#Cc1ccc2c(c1)C(c1ccccn1)=NCc1c(C(=O)OCC)ncn1-2 [compound 2]
Side effects, in words [3]: lacked sedative, ataxic, muscle relaxant and amnestic side effects
Anti-conflict effect [3]: anti-conflict effect
Effect on non-suppressed responding / response rates [3]: without producing diazepam-like alterations
Tolerance development (analgesic activity, chronic versus acute treatment) ([8]; 9-day chronic treatment period): no loss of analgesic activity
Sedation and motor impairment ([8]; at doses producing maximal antihyperalgesia): devoid of sedation and motor impairment
Metabolic stability on human liver microsomes, in words [9]: minimal metabolism

C#Cc1ccc2c(c1)C(c1ccccc1F)=NCc1c(C(=O)OCC)ncn1-2 [compound 3]
Anti-conflict effect [3]: robust anti-conflict effect
Effect on non-suppressed responding / response rates [3]: some reduction in response rates at the highest dose tested
Metabolic stability on human liver microsomes, in words [9]: underwent biotransformation almost quantitatively; also recorded: not very stable

C#Cc1ccc2c(c1)C(c1ccccc1)=NCc1c(C(=O)O)ncn1-2 [compound 4]
Metabolic stability on human liver microsomes, in words [9]: did not exhibit any metabolism

C#Cc1ccc2c(c1)C(c1ccccn1)=NCc1c(C(=O)O)ncn1-2 [compound 5]
Metabolic stability on human liver microsomes, in words [9]: did not exhibit any metabolism

C#Cc1ccc2c(c1)C(c1ccccc1)=NCc1c(C(=O)NC)ncn1-2 [compound 6, 8-Ethynyl-N-methyl-6-phenyl-4H-benzo-[f]-imidazo-[1,5-a]-[1,4]-diazepine-3-carboxamide]
Efficacy, in words [10]: very weak agonistic effects
Metabolic stability on human liver microsomes, in words [9]: decreased rate of metabolism; also recorded: much more stable on human liver microsomes than 1
Efficacy, in words ([11]; 100 nM): very weak agonistic effects
Efficacy, in words ([11]; higher concentration): antagonist
Efficacy, in words ([12]; 100 nM): very weak agonistic effects
Efficacy, in words ([12]; higher concentration): antagonist

C#Cc1ccc2c(c1)C(c1ccccn1)=NCc1c(C(=O)NC)ncn1-2 [compound 7, 8-Ethynyl-N-methyl-6-(pyridine-2-yl)-4H-benzo-[f]-imidazo-[1,5-a]-[1,4]-diazepine-3-carboxamide]
Relative potency, in words [13]: relatively less potent than 8
Metabolic stability on human liver microsomes, in words [9]: much more stable on human liver microsomes than 1

C#Cc1ccc2c(c1)C(c1ccccc1F)=NCc1c(C(=O)NC)ncn1-2 [compound 8, 8-Ethynyl-N-methyl-6-(2-fluorophenyl)-4H-benzo-[f]-imidazo-[1,5-a]-[1,4]-diazepine-3-carboxamide]
Metabolic stability on human liver microsomes, in words [9]: significantly more stable than the corresponding ethyl ester analog 3

C#Cc1ccc2c(c1)C(c1ccccc1)=NCc1c(-c3nc(C(C)C)no3)ncn1-2 [compound 11]
Anxiolytic activity (time spent in the lighted area vs vehicle) ([1]; 10 and 100 mg/kg): significant anxiolytic activity
Metabolic stability on human liver microsomes, in words [9]: significantly more stable than 1 and 2 respectively; also recorded: much more stable on human liver microsomes than 1
Locomotor activity vs vehicle ([2]; 10 and 100 mg/kg): significantly increased locomotor activity
Sedation / ataxia, in words ([2]; 10 and 100 mg/kg): devoid of sedative properties; also recorded: no effects from either ataxia or sedation; also recorded: no sedative properties

C#Cc1ccc2c(c1)C(c1ccccn1)=NCc1c(-c3nc(C(C)C)no3)ncn1-2 [compound 12, 5-(8-Ethynyl-6-(pyridin-2-yl)-4H-benzo-[f]-imidazo-[1,5-a]-[1,4]-diazepine-3-yl)-3-isopropyl-1,2,4-oxadiazole]
Relative potency, in words [13]: far less potent than 6 and 11
Metabolic stability on human liver microsomes, in words [9]: significantly more stable than 1 and 2 respectively
